Experimental data reported in ChEMBL document CHEMBL1649247, “Fluoroquinolone resistance in Mycobacterium tuberculosis and mutations in gyrA and gyrB” (2009).
Converted amounts (≈) assume the structure as drawn. The source made the active and inactive calls. No cut-off for these calls is given here.

How the values were obtained:
[1] = test system: Mycobacterium tuberculosis; experiment: Antimycobacterial activity against multidrug-resistant Mycobacterium tuberculosis 08-0790 harboring gyrA Ala90Val mutant gene by resazurin microtiter assay; format: functional
Summary of the method: (§1)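 MIC was read by resazurin microtiter assay against ofloxacin, moxifloxacin and gatifloxacin. Isolates were used as fresh Löwenstein-Jensen subcultures kept at 37°C for no longer than 4 weeks.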

[2] = test system: Mycobacterium tuberculosis; experiment: Antimycobacterial activity against multidrug-resistant Mycobacterium tuberculosis 08-0791 harboring gyrA Ala90Val mutant gene by resazurin microtiter assay; format: functional; summary of the method: as §1
[3] = test system: Mycobacterium tuberculosis; experiment: Antimycobacterial activity against multidrug-resistant Mycobacterium tuberculosis 99-1914 harboring gyrA Asp94Gly mutant gene by resazurin microtiter assay; format: functional; summary of the method: as §1
[4] = test system: Mycobacterium tuberculosis; experiment: Antimycobacterial activity against Mycobacterium tuberculosis 02-1975 harboring gyrA Asp94Gly mutant gene by resazurin microtiter assay; format: functional
Summary of the method: (§2)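 Isolates taken from fresh Löwenstein-Jensen subcultures grown at 37°C for at most 4 weeks. Drug stocks 1 mg/ml in 0.1 N NaOH, filter sterilized, stored at −20°C less than 2 months. MIC read by resazurin microtiter assay following a previously described protocol.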

[5] = test system: Mycobacterium tuberculosis; experiment: Antimycobacterial activity against multidrug-resistant Mycobacterium tuberculosis 01-2614 harboring gyrA Asp94Gly mutant gene by resazurin microtiter assay; format: functional; summary of the method: as §2
[6] = test system: Mycobacterium tuberculosis; experiment: Antimycobacterial activity against multidrug-resistant Mycobacterium tuberculosis 08-0744 harboring gyrA Asp94Tyr mutant gene by resazurin microtiter assay; format: functional; summary of the method: as §1
[7] = test system: Mycobacterium tuberculosis; experiment: Antimycobacterial activity against multidrug-resistant Mycobacterium tuberculosis 01-0172 harboring gyrA Asp94Ala mutant gene by resazurin microtiter assay; format: functional; summary of the method: as §2
[8] = test system: Mycobacterium tuberculosis; experiment: Antimycobacterial activity against Mycobacterium tuberculosis 08-0787 harboring gyrA Asp94His mutant gene and deletion of codons 678 and 679 in gyrB mutant gene by resazurin microtiter assay; format: functional; summary of the method: as §2
[9] = test system: Mycobacterium tuberculosis; experiment: Antimycobacterial activity against Mycobacterium tuberculosis 08-0745 harboring gyrA Asp89Asn mutant gene by resazurin microtiter assay; format: functional; summary of the method: as §2
[10] = test system: Mycobacterium tuberculosis; experiment: Antimycobacterial activity against multidrug-resistant Mycobacterium tuberculosis 08-0794 harboring gyrA Thr80Ala mutant gene by resazurin microtiter assay; format: functional; summary of the method: as §1
[11] = test system: Mycobacterium tuberculosis; experiment: Antimycobacterial activity against Mycobacterium tuberculosis 08-0815 harboring gyrA Thr80Ala and Ala90Gly mutant gene by resazurin microtiter assay; format: functional; summary of the method: as §2
[12] = test system: Mycobacterium tuberculosis; experiment: Antimycobacterial activity against Mycobacterium tuberculosis 08-0773 harboring gyrA Pro8Ala mutant gene by resazurin microtiter assay; format: functional; summary of the method: as §2
[13] = test system: Mycobacterium tuberculosis; experiment: Antimycobacterial activity against Mycobacterium tuberculosis 08-0771 harboring gyrA putative promoter mutant gene by resazurin microtiter assay; format: functional; summary of the method: as §2
[14] = test system: Mycobacterium tuberculosis; experiment: Antimycobacterial activity against multidrug-resistant Mycobacterium tuberculosis 08-0746 by resazurin microtiter assay; format: functional; summary of the method: as §1
[15] = test system: Mycobacterium tuberculosis; experiment: Antimycobacterial activity against multidrug-resistant Mycobacterium tuberculosis 08-0779 by resazurin microtiter assay; format: functional; summary of the method: as §1
[16] = test system: Mycobacterium tuberculosis; experiment: Antimycobacterial activity against Mycobacterium tuberculosis 00-0715 harboring gyrA Ala90Val mutant gene assessed as microbial susceptibility by agar proportion method; format: functional, organism-based
Summary of the method: (§3)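 Clinical isolates freshly subcultured on Löwenstein-Jensen medium, held at 37°C no longer than 4 weeks. Fluoroquinolone stocks 1 mg/ml in 0.1 N NaOH, filter sterilized, kept at −20°C under 2 months. Standard proportion method on 7H11 agar; breakpoints 2 mg/liter ofloxacin, 0.5 mg/liter moxifloxacin and gatifloxacin; scored susceptible or resistant.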

[17] = test system: Mycobacterium tuberculosis; experiment: Antimycobacterial activity against multidrug-resistant Mycobacterium tuberculosis 03-0738 harboring gyrA Ala90Val mutant gene assessed as microbial susceptibility by agar proportion method; format: functional, organism-based
Summary of the method: (§4)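 Clinical isolates freshly subcultured on Löwenstein-Jensen medium at 37°C for no more than 4 weeks. Susceptibility by standard proportion method on 7H11 agar at breakpoints of 2 mg/liter ofloxacin and 0.5 mg/liter moxifloxacin and gatifloxacin. Drug stocks 1 mg/ml in 0.1 N NaOH, filter sterilized, held at −20°C under 2 months. Isolates scored susceptible or resistant.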

[18] = test system: Mycobacterium tuberculosis; experiment: Antimycobacterial activity against multidrug-resistant Mycobacterium tuberculosis 02-2934 harboring gyrA Ala90Val mutant gene assessed as microbial susceptibility by agar proportion method; format: functional, organism-based; summary of the method: as §3
[19] = test system: Mycobacterium tuberculosis; experiment: Antimycobacterial activity against multidrug-resistant Mycobacterium tuberculosis 01-1647 harboring gyrA Ala90Val mutant gene assessed as microbial susceptibility by agar proportion method; format: functional, organism-based; summary of the method: as §3
[20] = test system: Mycobacterium tuberculosis; experiment: Antimycobacterial activity against multidrug-resistant Mycobacterium tuberculosis 08-0790 harboring gyrA Ala90Val mutant gene assessed as microbial susceptibility by agar proportion method; format: functional, organism-based; summary of the method: as §4
[21] = test system: Mycobacterium tuberculosis; experiment: Antimycobacterial activity against multidrug-resistant Mycobacterium tuberculosis 01-2614 harboring gyrA Asp94Gly mutant gene assessed as microbial susceptibility by agar proportion method; format: functional, organism-based; summary of the method: as §3
[22] = test system: Mycobacterium tuberculosis; experiment: Antimycobacterial activity against Mycobacterium tuberculosis 04-0649 harboring gyrA Asp94Asn mutant gene assessed as microbial susceptibility by agar proportion method; format: functional, organism-based; summary of the method: as §3
[23] = test system: Mycobacterium tuberculosis; experiment: Antimycobacterial activity against multidrug-resistant Mycobacterium tuberculosis 02-2399 harboring gyrA Asp94Tyr mutant gene assessed as microbial susceptibility by agar proportion method; format: functional, organism-based; summary of the method: as §3
[24] = test system: Mycobacterium tuberculosis; experiment: Antimycobacterial activity against multidrug-resistant Mycobacterium tuberculosis 02-0319 harboring gyrA Asp94Ala mutant gene assessed as microbial susceptibility by agar proportion method; format: functional, organism-based; summary of the method: as §3
[25] = test system: Mycobacterium tuberculosis; experiment: Antimycobacterial activity against Mycobacterium tuberculosis 08-0745 harboring gyrA Asp89Asn mutant gene assessed as microbial susceptibility by agar proportion method; format: functional, organism-based; summary of the method: as §3
[26] = test system: Mycobacterium tuberculosis; experiment: Antimycobacterial activity against multidrug-resistant Mycobacterium tuberculosis 08-0794 harboring gyrA Thr80Ala mutant gene assessed as microbial susceptibility by agar proportion method; format: functional, organism-based; summary of the method: as §4
[27] = test system: Mycobacterium tuberculosis; experiment: Antimycobacterial activity against Mycobacterium tuberculosis 08-0815 harboring gyrA Thr80Ala and Ala90Gly mutant gene assessed as microbial susceptibility by agar proportion method; format: functional, organism-based; summary of the method: as §3
[28] = test system: Mycobacterium tuberculosis; experiment: Antimycobacterial activity against Mycobacterium tuberculosis 08-0771 harboring gyrA putative promoter mutant gene assessed as microbial susceptibility by agar proportion method; format: functional, organism-based; summary of the method: as §3
[29] = test system: Mycobacterium tuberculosis; experiment: Antimycobacterial activity against multidrug-resistant Mycobacterium tuberculosis 08-0746 assessed as microbial susceptibility by agar proportion method; format: functional, organism-based; summary of the method: as §4
[30] = test system: Mycobacterium tuberculosis; experiment: Antimycobacterial activity against multidrug-resistant Mycobacterium tuberculosis 01-0930 harboring gyrA Ala90Val mutant gene by resazurin microtiter assay; format: functional; summary of the method: as §2
[31] = test system: Mycobacterium tuberculosis; experiment: Antimycobacterial activity against multidrug-resistant Mycobacterium tuberculosis 08-0757 harboring gyrA Ala90Val mutant gene by resazurin microtiter assay; format: functional; summary of the method: as §1

Structure (SMILES)	MIC [1] [µg/mL]	MIC [2] [µg/mL]	MIC [3] [µg/mL]	MIC [4] [µg/mL]	MIC [5] [µg/mL]	MIC [7] [µg/mL]	MIC [8] [µg/mL]	MIC [9] [µg/mL]	MIC [10]	MIC [11]	MIC [12]	MIC [13]	MIC [14] [µg/mL]	MIC [15] [µg/mL]	Activity [16]	Activity [17]	Activity [18]	Activity [19]	Activity [20]	Activity [21]	other results
COc1c(N2CCNC(C)C2)c(F)cc2c(=O)c(C(=O)O)cn(C3CC3)c12 (stereo unspecified) [GATIFLOXACIN]	0.5 (≈ 1.33 µM)	0.25 (≈ 0.666 µM)	1 (≈ 2.66 µM)	1 (≈ 2.66 µM)	1 (≈ 2.66 µM)	0.25 (≈ 0.666 µM)	1 (≈ 2.66 µM)	1 (≈ 2.66 µM)	<=0.062 mg/L	<=0.062 mg/L	<=0.062 mg/L	0.125 µg/mL (≈ 0.333 µM)	≤ 0.062	≤ 0.062	inactive	inactive	inactive	inactive	inactive	inactive	MIC [6]: 1 µg/mL (≈ 2.66 µM); Activity [22]: inactive; Activity [23]: inactive; Activity [24]: inactive; Activity [25]: inactive; Activity [26]: Active; Activity [27]: Active; Activity [28]: Active; Activity [29]: Active; MIC [30]: 0.5 µg/mL (≈ 1.33 µM); MIC [31]: 1 µg/mL (≈ 2.66 µM)
COc1c(N2C[C@@H]3CCCN[C@@H]3C2)c(F)cc2c(=O)c(C(=O)O)cn(C3CC3)c12 [MOXIFLOXACIN]	1 (≈ 2.49 µM)	0.5 (≈ 1.25 µM)	2 (≈ 4.98 µM)	2 (≈ 4.98 µM)	2 (≈ 4.98 µM)	0.5 (≈ 1.25 µM)	2 (≈ 4.98 µM)	2 (≈ 4.98 µM)	<=0.125 mg/L	<=0.125 mg/L	<=0.125 mg/L	<=0.125 mg/L	≤ 0.125	≤ 0.125	inactive	inactive	inactive	inactive	inactive	inactive	Activity [22]: inactive; Activity [23]: inactive; Activity [24]: inactive; Activity [25]: inactive; Activity [26]: Active; Activity [27]: Active; Activity [28]: Active; Activity [29]: Active; MIC [30]: 0.5 µg/mL (≈ 1.25 µM)
CC1COc2c(N3CCN(C)CC3)c(F)cc3c(=O)c(C(=O)O)cn1c23 (stereo unspecified) [OFLOXACIN]	4 (≈ 11.1 µM)	4 (≈ 11.1 µM)	8 (≈ 22.1 µM)	8 (≈ 22.1 µM)	16 (≈ 44.3 µM)	4 (≈ 11.1 µM)	4 (≈ 11.1 µM)	4 (≈ 11.1 µM)	0.5 µg/mL (≈ 1.38 µM)	<=0.25 mg/L	0.5 µg/mL (≈ 1.38 µM)	1 µg/mL (≈ 2.77 µM)	0.5 (≈ 1.38 µM)	0.5 (≈ 1.38 µM)	inactive	inactive	inactive	inactive	inactive	inactive	MIC [6]: 8 µg/mL (≈ 22.1 µM); Activity [22]: inactive; Activity [23]: inactive; Activity [24]: inactive; Activity [25]: inactive; Activity [26]: Active; Activity [27]: Active; Activity [28]: Active; Activity [29]: Active; MIC [30]: 4 µg/mL (≈ 11.1 µM); MIC [31]: 8 µg/mL (≈ 22.1 µM)
